Data as given in ChEMBL document CHEMBL3425447, “Discovery of Orally Available Runt-Related Transcription Factor 3 (RUNX3) Modulators for Anticancer Chemotherapy by Epigenetic Activation and Protein Stabilization” (J Med Chem, 2015).

Legend:
[1] = tested on: NCI-H460; assay: Antitumor activity against human NCI-H460 cells xenografted in BALB/c nude mouse assessed as reduction in tumor weight at 20 mg/kg, po administered daily for 2 weeks measured every 2 or 3 days for 14 days; type: functional
Outline: (§1)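 Female SPF BALB/c nude mice, 6 weeks old, injected subcutaneously in the flank with NCI-H460 cells (3 × 10^7/animal). At tumor volume 50–80 mm3, randomized four per group. Dosed orally at 20 mg/kg in 10% DMAC/10% Tween 80 in saline, daily for two weeks, versus vehicle control. Tumor length and width measured by caliper three times weekly; body weight monitored.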

[2] = target: Histone deacetylase; assay: Inhibition of HDAC in human HeLa cell nuclear extract using Fluor de Lys as substrate incubated with compound for 30 mins by microtiter-plate reading flourimeter analysis; type: protein assay
[3] = tested on: C2C12; assay: Induction of RUNX transcriptional activation in mouse C2C12-6xOSE2 cells at 1 uM after 24 hrs by luciferase reporter assay relative to FGF-2; type: functional
Outline: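 C2C12-6xOSE stable cells grown in DMEM with 10% FBS at 37°C, 5% CO2. Seeded at 1 × 10^4 cells/well; next day treated with compound or FGF-2 (1 µM each). After 24 h, luciferase measured with Bright-Glo. Activity expressed as percent of the FGF-2 positive-control response.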

[4] = Growth inhibition of human PC3 cells after 5 days by sulforhodamine B assay; type: functional; details: PC-3, 120 h
[5] = tested on: MDA-MB-231; assay: Growth inhibition of human MDA-MB-231 cells after 5 days by sulforhodamine B assay; type: functional; details: MDA-MB-231, 120 h
[6] = tested on: ACHN; assay: Growth inhibition of human ACHN cells after 5 days by sulforhodamine B assay; type: functional; details: 120 h
[7] = Growth inhibition of human HCT15 cells after 5 days by sulforhodamine B assay; type: functional; details: HCT-15, 120 h
[8] = tested on: NCI-H23; assay: Growth inhibition of human NCI-H23 cells after 5 days by sulforhodamine B assay; type: functional; details: NCI-H23, 120 h
[9] = Growth inhibition of human NUGC3 cells after 5 days by sulforhodamine B assay; type: functional; details: NUGC-3, 120 h
[10] = tested on: HEK293; assay: Induction of myc-tagged RUNX3 acetylation in human HEK293 cells assessed as acetylated RUNX3 level at 1 uM after 24 hrs by immunoprecipitation analysis relative to TSA; type: functional
Outline: (§2)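 HEK293 cells (DMEM, 10% FBS) transfected with myc-RUNX3 vector using Lipofectamine 2000. Next day treated at 1 µM for 24 h. Lysates (HEPES pH 7.5, NP-40 buffer) immunoprecipitated with anti-myc antibody and protein G beads at 4°C. Immunoprecipitates western-blotted with anti-acetylated lysine antibody; relative acetylated RUNX3 quantified.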

[11] = tested on: HEK293; assay: Induction of myc-tagged RUNX3 acetylation in human HEK293 cells assessed as RUNX3 level at 1 uM after 24 hrs by immunoprecipitation analysis relative to TSA; type: functional; outline: as §2
[12] = Metabolic stability in mouse liver microsomes assessed as compound remaining at 1 uM after 30 mins by LC-ESI/MS/MS analysis in absence of NADPH; type: ADME; details: read-out: Stability
Outline: (§3)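 Compound at 1 µM incubated in triplicate with pooled mouse liver microsomes (0.5 mg/ml final) in 0.1 M potassium phosphate, pH 7.4, at 37°C, with or without 1 mM NADPH. Reactions stopped at 0 and 30 min with ice-cold acetonitrile containing internal standard. After centrifugation, supernatant analyzed by LC-ESI/MS/MS; percent remaining from analyte/IS peak-area ratios. Buspirone served as positive control.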

[13] = Metabolic stability in mouse liver microsomes assessed as compound remaining at 1 uM after 30 mins byLC-ESI/MS/MS analysis in presence of NADPH; type: ADME; details: read-out: Stability; outline: as §3
[14] = Retention time of the compound by HPLC analysis; type: physicochemical
[15] = Metabolic stability in rat liver microsomes assessed as compound remaining at 1 uM after 60 mins by LC-ESI/MS/MS analysis in absence of NADPH; type: ADME; details: read-out: Stability
Outline: (§4)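 Rat or human liver microsomes (0.5 mg/ml) incubated with test compound (1 µM) at 37°C for 60 min, with or without NADPH or UDPGA cofactor, n = 2–3. Percent parent remaining quantified by LC-ESI/MS/MS.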

[16] = Metabolic stability in rat liver microsomes assessed as compound remaining at 1 uM after 60 mins byLC-ESI/MS/MS analysis in presence of NADPH; type: ADME; details: read-out: Stability; outline: as §4
[17] = Metabolic stability in rat liver microsomes assessed as compound remaining at 1 uM after 60 mins by LC-ESI/MS/MS analysis in absence of UDPGA; type: ADME; details: read-out: Stability; outline: as §4
[18] = Metabolic stability in rat liver microsomes assessed as compound remaining at 1 uM after 60 mins by LC-ESI/MS/MS analysis in presence of UDPGA; type: ADME; details: read-out: Stability; outline: as §4
[19] = tested on: NCI-H460; assay: Induction of RUNX3 mRNA expression in human NCI-H460 cells after 24 hrs by RT-PCR analysis; type: functional, cell-based
Outline: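 NCI-H460 cells in RPMI1640 with 10% FBS were plated and treated the following day. After 24 h, total RNA extracted and 1 µg reverse-transcribed. RUNX3 cDNA amplified with specific primers, run on a 1.5% agarose gel and stained with ethidium bromide. GAPDH served as internal control; SNU16 gastric cells served as positive-control line.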

[20] = Metabolic stability in human liver microsomes assessed as compound remaining at 1 uM after 60 mins by LC-ESI/MS/MS analysis in absence of NADPH; type: ADME; details: read-out: Stability; outline: as §4
[21] = Metabolic stability in human liver microsomes assessed as compound remaining at 1 uM after 60 mins byLC-ESI/MS/MS analysis in presence of NADPH; type: ADME; details: read-out: Stability; outline: as §4
[22] = Metabolic stability in human liver microsomes assessed as compound remaining at 1 uM after 60 mins by LC-ESI/MS/MS analysis in absence of UDPGA; type: ADME; details: read-out: Stability; outline: as §4
[23] = Metabolic stability in human liver microsomes assessed as compound remaining at 1 uM after 60 mins byLC-ESI/MS/MS analysis in presence of UDPGA; type: ADME; details: read-out: Stability; outline: as §4
[24] = AUC(0 to infinity) in Sprague-Dawley rat at 2 mg/kg, iv by LC-MS/MS analysis; type: ADME, organism-based; design: time infinity, dose 2 mg/kg, route intravenous; details: plasma
[25] = Clearance in Sprague-Dawley rat at 2 mg/kg, iv by LC-MS/MS analysis; type: ADME, organism-based; design: dose 2 mg/kg, route intravenous; details: in vivo
Outline: (§5)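 Specific pathogen-free male SD rats (10 weeks, 298–315 g), n = 3 per route, single dose 2 mg/kg i.v. or 10 mg/kg p.o. Oral vehicle DMAC/Vitamin E TPGS 80/25% solutol HS 15 (10/10/80); dosing volumes 5 (i.v.) and 10 ml/kg (p.o.). Plasma precipitated with acetonitrile containing carbamazepine internal standard, LC-MS/MS. Noncompartmental analysis of mean profiles; linear-trapezoidal AUC (oral 0–5 h, i.v. to infinity).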

[26] = Volume of distribution at steady state in Sprague-Dawley rat at 2 mg/kg, iv by LC-MS/MS analysis; type: ADME, organism-based; design: dose 2 mg/kg, route intravenous; details: in vivo, read-out: Vdss; outline: as §5
[27] = Terminal half life in Sprague-Dawley rat at 2 mg/kg, iv by LC-MS/MS analysis; type: ADME, organism-based; design: dose 2 mg/kg, route intravenous; details: in vivo, read-out: beta t1/2 (converted); outline: as §5
[28] = Tmax in Sprague-Dawley rat at 10 mg/kg, po by LC-MS/MS analysis; type: ADME, organism-based; design: dose 10 mg/kg, route oral; details: in vivo; outline: as §5
[29] = Cmax in Sprague-Dawley rat at 10 mg/kg, po by LC-MS/MS analysis; type: ADME, organism-based; design: dose 10 mg/kg, route oral; details: in vivo; outline: as §5
[30] = AUC (0 to 5 hrs) in Sprague-Dawley rat at 10 mg/kg, po by LC-MS/MS analysis; type: ADME, organism-based; design: dose 10 mg/kg, route oral; details: plasma; outline: as §5
[31] = Terminal half life in Sprague-Dawley rat at 10 mg/kg, po by LC-MS/MS analysis; type: ADME, organism-based; design: dose 10 mg/kg, route oral; details: in vivo, read-out: beta t1/2 (converted); outline: as §5
[32] = Oral bioavailability in Sprague-Dawley rat at 10 mg/kg by LC-MS/MS analysis; type: ADME, organism-based; details: in vivo; outline: as §5
[33] = tested on: Mus musculus; assay: Toxicity against BALB/c nude mouse xenografted with human NCI-H460 cells assessed as body weight loss at 20 mg/kg, po administered daily for 2 weeks; type: organism-based; design: dose 20 mg/kg, route oral; details: in vivo, 336 h; outline: as §1

Compound	inhibition in vivo at 20 mg/kg [1] [%]	IC50 [2] [nM]	Activity [3] [%]	GI50 [4] [nM]	GI50 [5] [nM]	GI50 [6] [nM]	GI50 [7] [nM]	GI50 [8] [nM]	GI50 [9] [nM]	fold change (FC) [10]	fold change (FC) [11]	remaining at 0.5 h, 1 µM [12] [%]	remaining at 0.5 h, 1 µM [13] [%]	Retention_time [14] [min]	remaining at 1 h, 1 µM [15] [%]	remaining at 1 h, 1 µM [16] [%]	remaining at 1 h, 1 µM [17] [%]	remaining at 1 h, 1 µM [18] [%]	other results
O=C(CCC1=CCN(Cc2ccc(Br)cc2)C1=O)NO	37.9																		
CCOc1ccccc1CCCn1cccc(/C=C/C(=O)NO)c1=O		50	105.5	180	560	320	660	460	470	37.2	13.7	104	31.5	12.367					
COc1cccc(CCCn2cccc(/C=C/C(=O)NO)c2=O)c1		30	142.1	700	720	760	1590	870	1050	0.8	1.1	110	88.4	11.335	116	72.7	81.3	45.7	
O=C(/C=C/c1cccn(Cc2ccc3ccccc3n2)c1=O)NO	45.7	30	687.5	490	100	250	380	130	710	77.5	29.3	100	90.3	9.606	92	83.5	88.9	72.4	Activity [19]: Dose-dependent effect; remaining at 1 h, 1 µM [20]: 74.7%; remaining at 1 h, 1 µM [21]: 75.5%; remaining at 1 h, 1 µM [22]: 95.2%; remaining at 1 h, 1 µM [23]: 99.7%; AUC(0-inf) [24]: 354 ng·h/mL; clearance [25]: 93.3 mL/min/kg; Vd [26]: 14 L/kg; half-life [27]: 4.4 h; Tmax [28]: 0.67 h; Cmax [29]: 142 ng/mL; AUC(0-t) at 4 h [30]: 863 ng·h/mL; half-life [31]: 10.3 h; bioavailability [32]: 48.7%; Activity [33]: Non-toxic
